# Measurements pooled from the literature.
# Each line is one published result; the experiments were not run side by side.
# Target: Myosin light chain kinase, smooth muscle (MYLK, Homo sapiens, UniProt Q15746)
SMILES,effect on,action,technique,cells,tested at,quantity,result
C[C@H](NC(=O)c1cnc2n1[C@](C)(Cc1ccc(C#N)cc1)C(=O)N2c1cc(Cl)c(F)c(Cl)c1)C(=O)NC1(c2ccccn2)CC1,cell-free assay,,competition with immobilised ligand,,1 µM,remaining binding,100%
O=C(Nc1cnn(-c2csc(C(=O)NC3COC3)c2)c1)Nc1ccccc1Cl,enzyme activity,inhibitor,,,5 µM,remaining activity,97.5%
O=C1NC(=O)c2cc(Nc3ccc(F)cc3)c(Nc3ccc(F)cc3)cc21,cell-free assay,,,,0.5 µM,remaining signal,100%
Cn1c(=O)n(-c2ccc(C(C)(C)C#N)cc2)c2c3cc(-c4cnc5ccccc5c4)ccc3ncc21,enzyme activity,inhibitor,,,10 µM,remaining activity,109%
Cn1cncc1C1=CN(c2ncnc3[nH]cnc23)CCS1,enzyme activity,inhibitor,radiometric,,50 nM,inhibition,18.2%
C[C@@H]1CCN(c2nccc(-c3cnn4ncccc34)n2)C1,binding,,,,1 µM,remaining binding,92%
O=C(N1CCS(=O)(=O)CC1)N1C[C@H](c2ccc(OC(F)(F)F)cc2)C[C@H](c2nc(C3CC3)no2)C1,cell-free assay,,competition with immobilised ligand,,1 µM,remaining binding,100%
Oc1ccc(-c2nc(-c3ccncc3)c(-c3ccc(F)cc3)[nH]2)cc1,cell-free assay,,,,0.5 µM,remaining signal,106%
CCN1CCN(Cc2ccc(NC(=O)c3ccc(C)c(Oc4ccnc5[nH]ccc45)c3)cc2C(F)(F)F)CC1,target engagement in cells,inhibitor,chemoproteomics,Huh-7,1 µM,inhibition,-23.4%
CC(C)(C)c1nc2c(s1)c1nc(N)ncc1c1ccc(NS(=O)(=O)c3c(F)cccc3F)c(F)c12,enzyme activity,inhibitor,radiometric,,1 µM,remaining activity,87%
C[S+]([O-])c1ccc(-c2nc(-c3ccncc3)c(-c3ccc(F)cc3)[nH]2)cc1 (centres unmarked),cell-free assay,,,,0.5 µM,remaining signal,101%
COc1cc(Nc2cnc(C#N)c(O[C@H](C)CN(C)C)n2)ncc1-c1cnn(C)c1,enzyme activity,inhibitor,radiometric,,10 µM,remaining activity,103%
CN(c1ncccc1CNc1nc(Nc2ccc3c(c2)CC(=O)N3)ncc1C(F)(F)F)S(C)(=O)=O,enzyme activity,inhibitor,,,1 µM,inhibition,16.6%
Cc1nc(N2CC[C@@H](O)C2)ncc1-c1cc(C(F)(F)F)cc2[nH]ncc12,binding,,competition with immobilised ligand,,1 µM,remaining binding,100%
Nc1ncnc2occ(-c3ccc(NC(=O)Nc4cc(C(F)(F)F)ccc4F)cc3)c12,enzyme activity,inhibitor,,,20 µM,remaining activity,42%
CC(C)(O)[C@H]1CC[C@H](Nc2ccc3ncc(-c4cccc(C(F)(F)F)c4)n3n2)CC1,enzyme activity,inhibitor,,,1 µM,remaining activity,99.8%
C[C@H](c1ccc(F)cc1)N(Cc1cccc(C(=O)O)c1)C(=O)c1cnc2ccccc2c1,cell-free assay,,competition with immobilised ligand,,1 µM,remaining binding,76%
Cn1cnc(Br)c1C1=CN(c2ncnc3[nH]cnc23)CCS1,enzyme activity,inhibitor,radiometric,,50 nM,inhibition,33.5%
O=C(Nc1ccc(Oc2ccc(F)cc2)cc1)N1CCc2ncccc2[C@H]1c1ccc(F)cc1,cell-free assay,,competition with immobilised ligand,,1 µM,remaining binding,100%
CC(C)(C)C(=O)c1sc(NC2CCCCC2)nc1N,enzyme activity,inhibitor,,,10 µM,remaining activity,74%
Cc1c(NC(=O)c2cc(C(N)=O)nc3cc(F)ccc23)c(C(F)(F)F)nn1Cc1ccc(C#N)cc1,binding,,competition with immobilised ligand,,1 µM,remaining binding,65%
O=C1Nc2ccc(Cl)cc2C1=Cc1cc(Cl)c(O)c(Cl)c1,cell-free assay,,,,0.5 µM,remaining signal,62.3%
O=C(NC[C@@H]1[C@H]2CN(C(=O)OCc3cc(C(F)(F)F)cc(C(F)(F)F)c3)C[C@@H]12)c1ccc2[nH]nnc2c1,cell-free assay,,competition with immobilised ligand,,1 µM,remaining binding,88%
Cc1cc(NC(=O)c2cccc3cc(-c4cccc5[nH]nc(N)c45)ccc23)ccc1F,enzyme activity,inhibitor,,,0.1 µM,activity vs control,89%
COCCOc1nc(-c2ccc(Cl)nc2)nc2c1CN(C(=O)c1ncn3ccccc13)CC2,cell-free assay,,competition with immobilised ligand,,0.1 µM,remaining binding,70%
Cn1c2c(Cl)c(Cl)ccc2c2cc(N)[nH]c(=O)c21,thermal stability,,DSF,,10 µM,ΔTm,0.1 °C
